Assays:
[1] = Selectivity index, ratio of CC50 for human RD cells to EC50 for antiviral activity against Enterovirus A71 infected in human RD cells; format: toxicity, cell-based; details: read-out: Ratio CC50/EC50
[2] = system: Human immunodeficiency virus 1; assay: Anti-HIV activity against HIV-1 NL4.3 infected in human MT4 cells assessed as reduction in virus-indued cytopathic effect preincubated with cells for 30 mins followed by viral infection and measured after 5 days by MTS assay; format: functional, organism-based; details: Human immunodeficiency virus 1, NL4.3, MT4
Outline: (§1)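 MT-4 cells (1×10^6 cells/mL) were preincubated with compound for 30 min at 37 °C, then infected with cell-line-adapted NL4.3 or ROD dosed by TCID50 of the stock. After 5 days, CPE was scored microscopically and EC50 calculated from MTS/PES reduction (A490). Mean ± SD of at least three independent experiments.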

[3] = system: Human immunodeficiency virus 2; assay: Anti-HIV activity against HIV-2 ROD infected in human MT4 cells assessed as reduction in virus-indued cytopathic effect preincubated with cells for 30 mins followed by viral infection and measured after 5 days by MTS assay; format: functional, organism-based; details: Human immunodeficiency virus 2, ROD; outline: as §1
[4] = Cytotoxicity against human RD cells assessed as reduction in cell viability measured after 3 days by MTS/PMS assay; format: cell-based; details: time 3 day
Outline: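 Uninfected RD cells were treated with serial compound dilutions in the same 3-day setup as the antiviral assay. […] Multiple dose–response curves (>2) from >1 independent experiments.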

Enterovirus A71 = assay: Antiviral activity against Enterovirus A71 BrCr infected in human RD cells assessed as reduction in virus-induced cytopathic effect incubated for 3 days by MTS/PMS assay; format: functional, organism-based; details: Enterovirus A, 72 h
[5] = Cytotoxicity against human MT4 cells assessed as reduction in cell viability measured after 5 days by MTS/PES assay; format: cell-based; details: time 5 day
Outline: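 Uninfected MT-4 cells were exposed to compound for 5 days. Viability was read by MTS/PES (A490, formazan proportional to living cells). […] Mean ± SD of at least three independent experiments.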

[6] = system: Human immunodeficiency virus 1; assay: Inhibition of HIV-1 gp120 interaction with human CD4 assessed as inhibition of viral entry at 156 to […] by SPR analysis; details: dose lower […], dose upper […]
[7] = Inhibition of human mAb clone 447-52D binding to HIV1 gp120 expressed in human MT4 cells by flow cytometry analysis; format: cell-based, Human immunodeficiency virus 1
[8] = Inhibition of mouse mAb clone 9284 binding to HIV1 gp120 expressed in human MT4 cells by flow cytometry analysis; format: cell-based, Human immunodeficiency virus 1
[9] = Inhibition of human mAb clone 2G12 binding to HIV1 gp120 expressed in human MT4 cells by flow cytometry analysis; format: cell-based, Human immunodeficiency virus 1
[10] = Inhibition of mouse mAb clone 9305 binding to HIV1 gp120 expressed in human MT4 cells by flow cytometry analysis; format: cell-based, Human immunodeficiency virus 1
[11] = system: Human immunodeficiency virus 1; assay: Binding affinity to CM5 sensor chip immobilized recombinant HIV-1 gp120 assessed as association constant at 12.5 to 0.1 uM by SPR analysis; details: dose 12.5-0.1 µM
[12] = system: Human immunodeficiency virus 1; assay: Potency index, ratio of AL-471 Kd to test compound Kd for binding affinity to CM5 sensor chip immobilized recombinant HIV-1 gp120 at 12.5 to 0.1 uM measured for 4 mins by SPR analysis; details: dose 12.5-0.1 µM
[13] = system: Human immunodeficiency virus 1; assay: Potency index, ratio of AL-471 EC50 to test compound EC50 for anti-HIV activity against HIV-1 NL4.3 infected in human MT4 cells assessed as reduction in virus-indued cytopathic effect preincubated with cells for 30 mins followed by viral infection and measured after 5 days by MTS assay; format: functional; details: time 120.5 hrs
[14] = system: Human immunodeficiency virus 1; assay: Inhibition of HIV-1 gp120 interaction with human CD4 assessed as fold change in inhibition of viral entry at 10 to 40 nM by SPR analysis relative to AL-471; details: dose 10-40 nM
Outline: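 His-CD4 at 2 μg/mL captured on a NiCl2-activated chip channel, with a reference channel alongside. 25 nM gp120 premixed with compound, 10 000 to 10 nM in fourfold steps, injected 2 min over both channels. Surface regenerated with 350 mM EDTA. Binding % from maximum response at injection end versus gp120 alone. Triplicate experiments.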

rhinovirus B14 = assay: Antiviral activity against Human rhinovirus 14 infected in HeLa cells assessed as reduction in virus induced cytopathic effect; format: functional, organism-based; details: Rhinovirus B
rhinovirus A2 = assay: Antiviral activity against Human rhinovirus 2 infected in HeLa cells assessed as reduction in virus induced cytopathic effect; format: functional, organism-based; details: Rhinovirus A
[15] = system: Human immunodeficiency virus 1; assay: Inhibition of HIV-1 gp120 interaction with human CD4 assessed as inhibition of viral entry at 10 to 40 nM by SPR analysis relative to control; details: dose 10-40 nM
Outline: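 His-CD4 (2 μg/mL) was captured on a Ni-chelated chip (0.5 mM NiCl2 activation). 25 nM gp120 premixed with compound (10 000 to 10 nM, fourfold steps) was injected for 2 min over reference and analysis channels. Binding % used the maximum response at end of injection relative to 25 nM gp120 alone. Regeneration was with 350 mM EDTA. Run in triplicate.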

[16] = system: Human immunodeficiency virus 1; assay: Anti-HIV activity against HIV-1 Ba-L infected in PHA-stimulated PBMC expressing CCR5 assessed as inhibition of virus-indued cytopathogenic effect measured after 10 days by ELISA; format: functional, organism-based; details: Human immunodeficiency virus 1, Ba-L, 240 h
[17] = system: Human immunodeficiency virus 1; assay: Anti-HIV activity against HIV-1 NL4.3 infected in PHA-stimulated human PBMC expressing CXCR-4 assessed as inhibition of virus-indued cytopathogenic effect measured after 10 days by ELISA; format: functional, organism-based; details: Human immunodeficiency virus 1, NL4.3, PBMC, 240 h
Enterovirus [18] = assay: Antiviral activity against Enterovirus A71 harbouring VP1 S184T mutant infected in human RD cells assessed as reduction in virus induced cytopathic effect incubated for 3 days by MTS/PMS assay; format: functional, organism-based
Enterovirus [19] = assay: Antiviral activity against Enterovirus A71 harbouring VP1 P246S mutant infected in human RD cells assessed as reduction in virus induced cytopathic effect incubated for 3 days by MTS/PMS assay; format: functional, organism-based
Enterovirus [20] = assay: Antiviral activity against Enterovirus A71 harbouring VP1 S184T/P246S double mutant infected in human RD cells assessed as reduction in virus induced cytopathic effect incubated for 3 days by MTS/PMS assay; format: functional, organism-based

Work on O=C(CCOCC(COCCC(=O)NC(Cc1c[nH]c2c(-c3ccc(C(=O)O)cc3)cccc12)C(=O)O)(COCCC(=O)NC(Cc1c[nH]c2c(-c3ccc(C(=O)O)cc3)cccc12)C(=O)O)COCCC(=O)NC(Cc1c[nH]c2c(-c3ccc(C(=O)O)cc3)cccc12)C(=O)O)NC(Cc1c[nH]c2c(-c3ccc(C(=O)O)cc3)cccc12)C(=O)O (configuration not stated) yielded a selectivity ratio [1] of 60.

With O=C(CCC(CCC(=O)NC(Cc1c[nH]c2c(-c3ccc(C(=O)O)cc3)cccc12)C(=O)O)(CCC(=O)NC(Cc1c[nH]c2c(-c3ccc(C(=O)O)cc3)cccc12)C(=O)O)[N+](=O)[O-])NC(Cc1c[nH]c2c(-c3ccc(C(=O)O)cc3)cccc12)C(=O)O (configuration not stated) the EC50 [2] was 12 µM, the EC50 [3] was 49.7 µM and the CC50 at 72 h [4] was > 61 µM. The EC50 (Enterovirus A71) was 61.6 µM, the CC50 at 120 h [5] was > 100 µM and the selectivity ratio [1] was 1.

For O=C(CCOCC(COCCC(=O)NC(Cc1c[nH]c2c(-c3cccc(C(=O)O)c3)cccc12)C(=O)O)(COCCC(=O)NC(Cc1c[nH]c2c(-c3cccc(C(=O)O)c3)cccc12)C(=O)O)COCCC(=O)NC(Cc1c[nH]c2c(-c3cccc(C(=O)O)c3)cccc12)C(=O)O)NC(Cc1c[nH]c2c(-c3cccc(C(=O)O)c3)cccc12)C(=O)O (configuration not stated), the selectivity ratio [1] was 20.

For O=C(CCOCC(COCCC(=O)NC(Cc1c(-c2cc(C(=O)O)cc(C(=O)O)c2)[nH]c2ccccc12)C(=O)O)(COCCC(=O)NC(Cc1c(-c2cc(C(=O)O)cc(C(=O)O)c2)[nH]c2ccccc12)C(=O)O)COCCC(=O)NC(Cc1c(-c2cc(C(=O)O)cc(C(=O)O)c2)[nH]c2ccccc12)C(=O)O)NC(Cc1c(-c2cc(C(=O)O)cc(C(=O)O)c2)[nH]c2ccccc12)C(=O)O (configuration not stated), the inhibition [6] was 50%, the IC50 [7] was > 100 µM and the IC50 [8] was > 100 µM. The IC50 [9] was > 100 µM and the IC50 [10] was > 100 µM.

O=C(CCOCC(COCCC(=O)NC(Cc1c[nH]c2c(-c3cc(C(=O)O)cc(C(=O)O)c3)cccc12)C(=O)O)(COCCC(=O)NC(Cc1c[nH]c2c(-c3cc(C(=O)O)cc(C(=O)O)c3)cccc12)C(=O)O)COCCC(=O)NC(Cc1c[nH]c2c(-c3cc(C(=O)O)cc(C(=O)O)c3)cccc12)C(=O)O)NC(Cc1c[nH]c2c(-c3cc(C(=O)O)cc(C(=O)O)c3)cccc12)C(=O)O (configuration not stated) showed a selectivity ratio [1] of 157.

Work on O=C(CCOCC(COCCC(=O)NC(Cc1c(-c2ccc(C(=O)O)cc2)[nH]c2c(-c3ccc(C(=O)O)cc3)cccc12)C(=O)O)(COCCC(=O)NC(Cc1c(-c2ccc(C(=O)O)cc2)[nH]c2c(-c3ccc(C(=O)O)cc3)cccc12)C(=O)O)COCCC(=O)NC(Cc1c(-c2ccc(C(=O)O)cc2)[nH]c2c(-c3ccc(C(=O)O)cc3)cccc12)C(=O)O)NC(Cc1c(-c2ccc(C(=O)O)cc2)[nH]c2c(-c3ccc(C(=O)O)cc3)cccc12)C(=O)O (configuration not stated) yielded a selectivity ratio [1] of 667.

For O=C(CCC(CCC(=O)NC(Cc1c(-c2cc(C(=O)O)cc(C(=O)O)c2)[nH]c2ccccc12)C(=O)O)(CCC(=O)NC(Cc1c(-c2cc(C(=O)O)cc(C(=O)O)c2)[nH]c2ccccc12)C(=O)O)[N+](=O)[O-])NC(Cc1c(-c2cc(C(=O)O)cc(C(=O)O)c2)[nH]c2ccccc12)C(=O)O (configuration not stated), the selectivity ratio [1] was 203.

Molecule CCOC(=O)c1ccc(OCCC2CCN(c3ccc(C)nn3)CC2)cc1 [PIRODAVIR] has a selectivity ratio [1] of 333.

For O=C(CCOCC(COCCC(=O)NC(Cc1c(-c2cc(C(=O)O)cc(C(=O)O)c2)[nH]c2c(-c3cc(C(=O)O)cc(C(=O)O)c3)cccc12)C(=O)O)(COCCC(=O)NC(Cc1c(-c2cc(C(=O)O)cc(C(=O)O)c2)[nH]c2c(-c3cc(C(=O)O)cc(C(=O)O)c3)cccc12)C(=O)O)COCCC(=O)NC(Cc1c(-c2cc(C(=O)O)cc(C(=O)O)c2)[nH]c2c(-c3cc(C(=O)O)cc(C(=O)O)c3)cccc12)C(=O)O)NC(Cc1c(-c2cc(C(=O)O)cc(C(=O)O)c2)[nH]c2c(-c3cc(C(=O)O)cc(C(=O)O)c3)cccc12)C(=O)O (configuration not stated), the ka [11] was 3.34 10^3/M/s, the Ratio [12] was 6 and the “Ratio EC50” value [13] was 3.5. For the same molecule, the fold change (FC) [14] was 16, the EC50 (rhinovirus B14) was > 50 µM and the IC50 [9] was > 100 µM. For the same molecule, the IC50 [10] was > 100 µM, the EC50 (rhinovirus A2) was > 50 µM and the inhibition [15] was 50%. For the same molecule, the selectivity ratio [1] was 2500.

For Cc1nnc(C(C)C)n1[C@H]1C[C@H]2CC[C@@H](C1)N2CC[C@H](NC(=O)C1CCC(F)(F)CC1)c1ccccc1 [MARAVIROC], the EC50 [16] was 0.00448 µM and the EC50 [17] was > 1 µM.

Molecule O=C(CCC(CCC(=O)NC(Cc1c[nH]c2c(-c3cccc(C(=O)O)c3)cccc12)C(=O)O)(CCC(=O)NC(Cc1c[nH]c2c(-c3cccc(C(=O)O)c3)cccc12)C(=O)O)[N+](=O)[O-])NC(Cc1c[nH]c2c(-c3cccc(C(=O)O)c3)cccc12)C(=O)O (configuration not stated) has a selectivity ratio [1] of 1.

With O=C(CCC(CCC(=O)NC(Cc1c(-c2cc(C(=O)O)cc(C(=O)O)c2)[nH]c2c(-c3cc(C(=O)O)cc(C(=O)O)c3)cccc12)C(=O)O)(CCC(=O)NC(Cc1c(-c2cc(C(=O)O)cc(C(=O)O)c2)[nH]c2c(-c3cc(C(=O)O)cc(C(=O)O)c3)cccc12)C(=O)O)[N+](=O)[O-])NC(Cc1c(-c2cc(C(=O)O)cc(C(=O)O)c2)[nH]c2c(-c3cc(C(=O)O)cc(C(=O)O)c3)cccc12)C(=O)O (configuration not stated) the EC50 [2] was 0.04 µM, the EC50 [3] was 0.07 µM and the CC50 at 72 h [4] was > 100 µM. The EC50 (Enterovirus A71) was 0.2 µM, the CC50 at 120 h [5] was > 100 µM and the selectivity ratio [1] was 526.

With O=C(CCC(CCC(=O)N[C@H](Cc1c[nH]c2ccccc12)C(=O)O)(CCC(=O)N[C@H](Cc1c[nH]c2ccccc12)C(=O)O)NC(=O)CCOCC(COCCC(=O)NC(CCC(=O)N[C@H](Cc1c[nH]c2ccccc12)C(=O)O)(CCC(=O)N[C@H](Cc1c[nH]c2ccccc12)C(=O)O)CCC(=O)N[C@H](Cc1c[nH]c2ccccc12)C(=O)O)(COCCC(=O)NC(CCC(=O)N[C@H](Cc1c[nH]c2ccccc12)C(=O)O)(CCC(=O)N[C@H](Cc1c[nH]c2ccccc12)C(=O)O)CCC(=O)N[C@H](Cc1c[nH]c2ccccc12)C(=O)O)COCCC(=O)NC(CCC(=O)N[C@H](Cc1c[nH]c2ccccc12)C(=O)O)(CCC(=O)N[C@H](Cc1c[nH]c2ccccc12)C(=O)O)CCC(=O)N[C@H](Cc1c[nH]c2ccccc12)C(=O)O)N[C@H](Cc1c[nH]c2ccccc12)C(=O)O the EC50 (Enterovirus [18]) was 2 µM, the CC50 at 72 h [4] was 24.9 µM and the EC50 (Enterovirus [19]) was 4.7 µM. It also gave an EC50 (Enterovirus [20]) of 8.9 µM and an EC50 (Enterovirus A71) of 0.3 µM.

Molecule O=C(CCC(CCC(=O)NC(Cc1c[nH]c2c(-c3cc(C(=O)O)cc(C(=O)O)c3)cccc12)C(=O)O)(CCC(=O)NC(Cc1c[nH]c2c(-c3cc(C(=O)O)cc(C(=O)O)c3)cccc12)C(=O)O)[N+](=O)[O-])NC(Cc1c[nH]c2c(-c3cc(C(=O)O)cc(C(=O)O)c3)cccc12)C(=O)O (configuration not stated) has a selectivity ratio [1] of 63.
